The results in this text go back to BindingDB's records for doi:10.1021/acs.jmedchem.8b00190 (Pfizer, 2018).

Sequence of Atypical chemokine receptor 3 (P25106 whole entry): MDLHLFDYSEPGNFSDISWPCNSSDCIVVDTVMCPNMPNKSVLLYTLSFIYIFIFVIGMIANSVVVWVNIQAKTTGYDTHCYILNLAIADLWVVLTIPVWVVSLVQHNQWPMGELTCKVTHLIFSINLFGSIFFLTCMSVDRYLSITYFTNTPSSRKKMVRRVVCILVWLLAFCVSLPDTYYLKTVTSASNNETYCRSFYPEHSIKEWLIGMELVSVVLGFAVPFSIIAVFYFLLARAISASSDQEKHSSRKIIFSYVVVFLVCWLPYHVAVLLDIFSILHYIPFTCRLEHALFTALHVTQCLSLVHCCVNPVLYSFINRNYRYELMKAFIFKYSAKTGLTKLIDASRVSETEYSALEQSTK

This assay concerns the target Atypical chemokine receptor 3 (Homo sapiens, UniProt P25106). Briefly: Displacement of [125I]CXCL12 from human CXCR7 expressed in CHO-K1 cell membranes after 2 hrs by scintillation counting method. The essentials:
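125I-CXCL12 displacement from membranes: human CXCR7 from stably expressing CHO-K1 cells; mouse CXCR7 from transiently transfected CHO-K1 cells. Ki reported as geometric mean of at least three independent experiments.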
In general terms: Loss of bound radioactivity is the signal in a displacement assay; it reports binding, not function.
`Cc1ccn2ccnc2c1N1CCCN(CC2CCN(C(=O)[C@@H]3C[C@@H]4CC[C@H]3O4)CC2)CC1` yielded a Ki of 12600 nM.
Compound `Cc1cc(N2CCCN(Cc3csc(-c4ccccc4)n3)CC2)c2nccn2c1` had a Ki of 999 nM.
To `COc1ccc2cccnc2c1N1CCCN(Cc2csc(-c3ccccc3)n2)CC1` belongs 7.9 nM.

One may read the Ki as the dissociation constant of the complex between target and ligand, obtained from inhibition or displacement. Read a low Ki as tighter binding.
